For test [1], the target named is Dual specificity tyrosine-phosphorylation-regulated kinase 1B (Homo sapiens, UniProt Q9Y463). Briefly: Inhibition of DYRK1B (unknown origin).
Test [2] addresses Dual specificity tyrosine-phosphorylation-regulated kinase 1A (Homo sapiens, UniProt Q13627). Description: Inhibition of DYRK1A (unknown origin).
Another test concerns COLO 205. Briefly: Cytotoxicity against human COLO205 cells assessed as reduction in cell viability. The class given is functional, cell-based.
The test system of test [3] is SW-620. Briefly: Anticancer activity against human SW-620 cells assessed decrease in viable cells at 5 uM measured after 10 days by calcein AM staining based 3D spheroid assay. The class given is functional, cell-based. As to conditions: time 10.0 day. The method, boiled down:
(§1)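 3D spheroids grown in poly-HEMA-coated U-bottom wells. Compound added at days 3, 5 and 7. Cells were stained with Hoechst33342 for nuclei, calcein AM for live cells and ethidium homodimer-1 for dead cells. Images were taken on day 10 at 50×.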

Test [4] relates to DLD-1. Briefly: Cytotoxicity against human DLD-1cells assessed as reduction in cell viability. The format is functional, cell-based.
The subject of test [5] is DLD-1. Briefly: Induction of autophagic cell death in human DLD-1 cells assessed as multi-vesicle formation. The format is functional, cell-based.
For another test, the system named is HT-29. Description: Cytotoxicity against human HT29 cells assessed as reduction in cell viability. The class given is functional, cell-based.
The subject of test [6] is SW480. Briefly: Anticancer activity against human SW480 cells assessed dead cells at 5 uM measured after 10 days by Ethidium Homodimer-1 staining based 3D spheroid assay. The class given is functional, cell-based. The note with it: time 10.0 day. In outline:
as §1

Test [7] relates to HCT-116. Description: Induction of autophagic cell death in human HCT-116 cells assessed as multi-vesicle formation. The class given is functional, cell-based.
A further test has as its system Colon cancer cell line. Description: Cytotoxicity against patient-derived human colon cancer organoids assessed as reduction of crypt size and disruption of intact organoid structure at 10 uM measured after 5 days by Celltiter-glo luminescent assay relative to control. The class given is functional, cell-based. The note with it: time 5.0 day.
The next test relates to LoVo. Briefly: Cytotoxicity against human LOVO cells assessed as reduction in cell viability. The format is functional, cell-based.
The next test relates to RKO. Briefly: Cytotoxicity against human RKO cells assessed as reduction in cell viability. The class given is functional, cell-based.
Test [8] has as its system SW-620. Description: Anticancer activity against human SW-620 cells assessed dead cells at 5 uM measured after 10 days by Ethidium Homodimer-1 staining based 3D spheroid assay. The format is functional, cell-based. As to conditions: time 10.0 day. The method, boiled down: as §1
The test system of test [9] is SW480. Briefly: Cytotoxicity against human SW480 cells assessed as reduction in cell viability. The class given is functional, cell-based.
Test [10] relates to SW480. Briefly: Anticancer activity against human SW480 cells assessed decrease in viable cells at 5 uM measured after 10 days by calcein AM staining based 3D spheroid assay. The format is functional, cell-based. As to conditions: time 10.0 day. The method, boiled down: as §1
Test [11] concerns SW480. Description: Anticancer activity against human SW480 cells assessed decrease in nuclei size at 5 uM measured after 10 days by Hoechst33342 staining based 3D spheroid assay. The class given is functional, cell-based. As to conditions: time 10.0 day. In outline:
as §1

The test system of test [12] is SW-620. Briefly: Anticancer activity against human SW-620 cells assessed decrease in nuclei size at 5 uM measured after 10 days by Hoechst33342 staining based 3D spheroid assay. The format is functional, cell-based. The note with it: time 10.0 day. In outline: as §1
The next test concerns LS174T. Description: Cytotoxicity against human LS174T cells assessed as reduction in cell viability. The format is functional, cell-based.
The test system of test [13] is SW-620. Briefly: Cytotoxicity against human SW-620 cells assessed as reduction in cell viability. The format is functional, cell-based.
Test [14] has as its system HCT-116. Briefly: Cytotoxicity against human HCT116 cells assessed as reduction in cell viability. The format is functional, cell-based.
In a further test the test system is HCT-15. Briefly: Cytotoxicity against human HCT15 cells assessed as reduction in cell viability. The class given is functional, cell-based.

Active and inactive are the calls of the source. The rule behind the calls is not given here.

For 37 compounds, IC50 and Activity results are on record in ChEMBL document CHEMBL4819156, “Synthesis of novel 1H-Pyrazolo[3,4-b]pyridine derivatives as DYRK 1A/1B inhibitors” (Bioorg Med Chem Lett, 2021).

Sequence of Dual specificity tyrosine-phosphorylation-regulated kinase 1B (Q9Y463 whole entry): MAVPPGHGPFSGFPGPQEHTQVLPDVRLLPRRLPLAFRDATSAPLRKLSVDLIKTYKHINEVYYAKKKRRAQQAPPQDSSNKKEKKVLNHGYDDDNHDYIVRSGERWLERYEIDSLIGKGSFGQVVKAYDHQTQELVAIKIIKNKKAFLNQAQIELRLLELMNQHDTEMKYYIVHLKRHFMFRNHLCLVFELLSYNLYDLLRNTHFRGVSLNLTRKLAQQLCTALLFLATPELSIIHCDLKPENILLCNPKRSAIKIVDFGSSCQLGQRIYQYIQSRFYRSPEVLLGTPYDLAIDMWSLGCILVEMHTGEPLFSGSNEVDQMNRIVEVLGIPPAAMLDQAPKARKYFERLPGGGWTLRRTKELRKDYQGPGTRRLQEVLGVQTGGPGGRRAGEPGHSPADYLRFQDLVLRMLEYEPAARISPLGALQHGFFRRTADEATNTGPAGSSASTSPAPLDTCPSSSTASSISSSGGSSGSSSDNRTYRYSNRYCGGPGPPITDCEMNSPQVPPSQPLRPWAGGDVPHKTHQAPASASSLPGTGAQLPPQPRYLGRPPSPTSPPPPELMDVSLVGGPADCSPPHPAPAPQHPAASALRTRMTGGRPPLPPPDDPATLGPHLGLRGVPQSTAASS

`O=[N+]([O-])c1ccc(-c2n[nH]c3ncc(Br)cc23)cc1`: in test [1], the IC50 is > 5 µM.

On to `COc1ncc(-c2n[nH]c3ncc(-c4ccc(OC)c(OC)c4)cc23)cn1`, for which the results for the IC50 in [2] and in test [1] were 0.299 µM and 0.167 µM, respectively.

The compound `Brc1cnc2[nH]nc(-c3ccc4cc[nH]c4c3)c2c1` yielded an IC50 in [1] of 0.615 µM.

Consider `Oc1cccc(-c2cnc3[nH]nc(-c4cccc(O)c4)c3c2)c1`, for which the concentration for half-maximal inhibition (IC50) in [2] was found to be 0.213 µM; in [1] it was 0.039 µM.

For the compound `Oc1ccc(-c2cnc3[nH]nc(-c4ccc(O)cc4)c3c2)cc1`, the half-maximal inhibitory concentration (IC50) in [2] was found to be 0.005 µM; in test [1], 0.006 µM.

Regarding `CC(=O)Nc1cccc(-c2n[nH]c3ncc(-c4ccc(O)c(O)c4)cc23)c1`, the IC50 in test [2] turned out to be 0.024 µM; in test [1], 0.029 µM.

As to `COc1ccc(-c2n[nH]c3ncc(Nc4cccc(O)c4)cc23)cc1`, the concentration for half-maximal inhibition (IC50) was found to be 0.033 µM in test [2] and 0.031 µM in test [1].

The compound `COc1ccc(-c2n[nH]c3ncc(-c4ccc(NC(N)=O)cc4)cc23)cc1` returned a half-maximal inhibitory concentration (IC50) in test [1] of 0.002 µM.

Turning to `COc1cccc(-c2n[nH]c3ncc(Br)cc23)c1`, the 50% inhibitory concentration (IC50) in test [1] was > 5 µM.

Consider `COc1cccc(-c2n[nH]c3ncc(Nc4cccc(OCc5ccccc5)c4)cc23)c1`, for which the figures for the IC50 in [2] and in test [1] were > 5 µM and 3.68 µM, respectively.

`COc1ncc(-c2n[nH]c3ncc(-c4ccc(O)c(O)c4)cc23)cn1` displayed an IC50 in test [1] of 0.015 µM.

In [1], `Brc1cnc2[nH]nc(-c3cnn(Cc4ccccc4)c3)c2c1` gave a 50% inhibitory concentration (IC50) of 0.121 µM.

In test [1], `NC(=O)Nc1ccc(-c2cnc3[nH]nc(-c4ccc(O)cc4)c3c2)cc1` yielded an IC50 of 0.01 µM.

In test [1], `CC(=O)Nc1ccc(-c2cnc3[nH]nc(-c4ccc(O)cc4)c3c2)cc1` had a half-maximal inhibitory concentration (IC50) of 0.013 µM.

`O=C(O)c1ccc(-c2n[nH]c3ncc(Br)cc23)cc1`: in test [1], half-maximal inhibition (IC50) was put at 1.05 µM.

As for `O=[N+]([O-])c1cccc(-c2n[nH]c3ncc(Br)cc23)c1`, the half-maximal inhibitory concentration (IC50) in [1] was > 5 µM.

`Brc1cnc2[nH]nc(-c3cncnc3)c2c1`: the IC50 in [2] was 0.092 µM; in [1], 4.04 µM.

The compound `Nc1cccc(-c2n[nH]c3ncc(Br)cc23)c1` returned a half-maximal inhibitory concentration (IC50) in [1] of 0.635 µM.

In the case of `Oc1ccc(-c2n[nH]c3ncc(Br)cc23)cc1`, the IC50 is 0.056 µM in test [2] and 0.087 µM in test [1].

In [1], `COc1ncc(-c2n[nH]c3ncc(Br)cc23)cn1` returned an IC50 of 0.141 µM.

For the compound `COc1ccc(-c2n[nH]c3ncc(-c4ccc(OC)c(OC)c4)cc23)cc1`, the IC50 in [2] was determined as 0.075 µM; in test [1], 0.097 µM.

In turn, `Brc1cnc2[nH]nc(-c3ccsc3)c2c1` came in with an IC50 in test [1] of 0.736 µM.

Consider `CC(=O)Nc1cccc(-c2n[nH]c3ncc(Br)cc23)c1`, for which the half-maximal inhibitory concentration (IC50) was determined as 0.638 µM in [2] and 0.257 µM in test [1].

Consider `COc1cccc(-c2n[nH]c3ncc(Nc4ccccc4)cc23)c1`, for which the IC50 in test [2] came out at 2.82 µM; in [1] it was 0.575 µM.

Regarding `COc1ccc(-c2n[nH]c3ncc(Nc4ccccc4)cc23)cc1`, the IC50 in test [2] worked out at 0.365 µM; in [1] it was 0.188 µM.

`Brc1cnc2[nH]nc(-c3ccccc3)c2c1` had an IC50 in [1] of 2.04 µM.

Regarding `CS(=O)(=O)Nc1ccc(-c2cnc3[nH]nc(-c4ccc(O)cc4)c3c2)cc1`, the half-maximal inhibitory concentration (IC50) in [1] was 0.005 µM.

In the case of `COc1ccc(-c2n[nH]c3ncc(Nc4cccc(OCc5ccccc5)c4)cc23)cc1`, the IC50 in test [2] and in test [1] was 0.309 µM in each case.

In the case of `COc1ccc(-c2n[nH]c3ncc(Nc4cc(C(F)(F)F)cc(C(F)(F)F)c4)cc23)cc1`, the half-inhibitory concentration (IC50) in test [2] came out at 3.55 µM; in test [1] it was 1.27 µM.

With `CC(=O)Nc1ccc(-c2n[nH]c3ncc(Br)cc23)cc1`, the IC50 in [2] is 1.11 µM; in test [1] it was 0.568 µM.

In the case of `COc1ccc(-c2n[nH]c3ncc(Br)cc23)cc1`, in [1], the midpoint of inhibition, the IC50, lay at 0.054 µM.

Consider `COc1ccc(-c2cnc3[nH]nc(-c4cccc(NC(C)=O)c4)c3c2)cc1OC`, for which the IC50 in [2] turned out to be 0.632 µM; in test [1], 0.287 µM.

Turning to `COc1ccc(-c2n[nH]c3ncc(-c4ccc(NC(C)=O)cc4)cc23)cc1`, the 50% inhibitory concentration (IC50) in test [2] was found to be 0.008 µM; in [1], 0.007 µM.

Consider `Oc1ccc(-c2n[nH]c3ncc(-c4ccc(O)c(O)c4)cc23)cc1`, for which the half-inhibitory concentration (IC50) in the test with COLO 205 came to 6.22 µM; with DLD-1 [4], 2.45 µM; with HT-29, 10.9 µM; in the test on LoVo, 19.1 µM; in the test with RKO it was 1.1 µM; in the test with SW480 [9], 4.13 µM. Moreover, the IC50 is 37.5 µM in the test with LS174T, 3.97 µM in the test with SW-620 [13], 1.57 µM with HCT-116 [14] and 20.1 µM in the test on HCT-15. Also, the outcome in the test on SW-620 [3], with DLD-1 [5], with SW480 [6], in the test with HCT-116 [7], in the test with Colon cancer cell line and with SW-620 [8] was Active. Moreover, the result in the test on SW480 [10], in the test on SW480 [11] and in the test on SW-620 [12] was Active.

As to `Oc1ccc(-c2cnc3[nH]nc(-c4ccccc4)c3c2)cc1`, the half-maximal inhibitory concentration (IC50) in test [2] was found to be 0.044 µM; in [1], 0.056 µM.

Turning to `c1ccc(-c2cnc3[nH]nc(-c4ccccc4)c3c2)cc1`, the IC50 in test [2] and in test [1] was > 5 µM each time.

Consider `COc1cccc(-c2n[nH]c3ncc(Nc4cccc(O)c4)cc23)c1`, for which the concentration for half-maximal inhibition (IC50) is 0.95 µM in test [2] and 0.191 µM in [1].
